zVAD death inh – blocks zVAD induced death of L929 cells | L929 zVAD necroptosis rescue, ATP luminescence, 24 h; with zVAD 60 µM | viability rescue, % at 10 µM | actives 0.38% (n = 220,000) | AID 1377;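 active = activation, scaled between plate controls, above about 75%, limit read from the data; inactive = activation under that limit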
Pf gamet viab – P. falciparum stage V gametocyte viability inhibition; P. falciparum stage V gametocytes, ATP luminescence, 24 h; inhibition, % at 10.9 µM; actives 0.065% (n = 150,000); AID 743093;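 active = inhibition above the mean plus 3 SD of compounds within the control limits, set per campaign, cut at about 38% in these data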
Wee1 stabilizer – blocks degradation of human Wee1 kinase; P30291; HeLa Luc-Wee1K328M stability, luciferase luminescence; 100% = proteasome inhibitor MG132 effect; reporter increase, % at 5 µM; actives 1.2% (n = 220,000); AID 1321;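 active = activation above the mean of all tested compounds plus 3 SD, set per screening run, cut at about 8.8% in these data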;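 note: cells exposed to compound for 20 h before luminescence read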
TNF necrop inh – inhibitors of TNF-alpha induced necroptosis in Jurkat FADD-/- cells. activation (protection from cell death), % at 10 µM. Jurkat FADD-/- TNF necroptosis rescue, ATP luminescence, 24 h; 0 = TNF only, 100 = no-TNF cells. actives 0.068% (n = 220,000). AID 463075;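 active = activation, meaning protection from cell death, of at least 50% relative to plate controls; inactive = activation below 50%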;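 note: necroptosis triggered by 40 ng/mL TNF-alpha added together with compound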
Mdm2 ligase inh – Mdm2 E3 ligase (human) inhibition. actives 0.11% (n = 210,000). cell-based MDM2 ubiquitination luciferase reporter, 2 h; 0 = plate control, 100 = twice control, blank-subtracted. AID 1230. signal enhancement, % at 5 µM;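 active = signal enhancement of 30% or more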;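 note: luminescence tracks abundance of the self-degrading MDM2-luciferase fusion protein; higher signal means inhibition of MDM2 E3 ligase activity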
Target sequence (Q00987 whole entry, looked up, the tested form may be a part): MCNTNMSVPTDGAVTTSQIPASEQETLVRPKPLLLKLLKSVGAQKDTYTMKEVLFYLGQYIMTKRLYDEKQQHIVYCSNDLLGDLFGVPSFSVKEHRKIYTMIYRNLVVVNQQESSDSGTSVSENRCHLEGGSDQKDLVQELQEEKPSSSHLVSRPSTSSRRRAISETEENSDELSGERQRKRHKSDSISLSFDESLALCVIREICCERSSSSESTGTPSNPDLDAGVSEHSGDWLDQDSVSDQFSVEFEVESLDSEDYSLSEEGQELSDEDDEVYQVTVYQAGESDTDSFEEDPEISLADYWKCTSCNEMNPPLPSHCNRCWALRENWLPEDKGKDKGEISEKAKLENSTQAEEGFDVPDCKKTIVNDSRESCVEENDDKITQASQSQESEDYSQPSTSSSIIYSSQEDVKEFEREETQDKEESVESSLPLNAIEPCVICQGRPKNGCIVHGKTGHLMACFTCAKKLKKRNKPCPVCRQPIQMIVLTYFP
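Material: stable MDM2–luciferase fusion reporter cells / Quantity: 2000 cells/well / Dosing: single 5 µM compound dose, 0.2% final DMSO / Buffer or medium: DMEM / Schedule: 4 h cell settling then 2 h compound exposure, 37 °C / Detection: luminescence with SteadyLite reagent, 15 min at room temperature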
Large screens that a line does not name were inactive. Sampled rows, rich in hits. Any-hit rate of the full collection: about 1.6%.

NC(=O)COC(=O)c1ccc(-c2ccc(O)cc2)cc1	Wee1 stabilizer 9.8
Cc1ccc(-n2nnnc2SCC(=O)Nc2ncc(Cc3ccccc3Cl)s2)cc1	none
COc1ccc(N2CCN(S(=O)(=O)/C=C/c3ccccc3)CC2)cc1	Wee1 stabilizer 9.3
COc1ccc(/C(C)=N/NC(=S)NCCc2ccccc2)cc1	Pf gamet viab 39
COC(=O)[C@@H](NC(=O)NC1CCN(Cc2ccccc2)CC1)C(C)C	none (no result: Pf gamet viab)
COc1ccc(NC2=NC(=S)N(c3ccccc3C)C23CCCCC3)cc1	none
O=C(CSC1=NNC(c2ccccn2)S1)Nc1ccc(C(F)(F)F)cc1 (centres undefined)	Mdm2 ligase inh 36.8
CN(/N=C/c1ccncc1)c1cnc2ccccc2n1	Wee1 stabilizer 10.0
Cc1ccccc1OCC(=O)N/N=C/c1cn(C)c2ccccc12	none
O=c1c(-c2cccc3ccccc23)[n+]([O-])c2ccccc2n1O	none (no result: Pf gamet viab)
Cc1cc(C)n(CC(O)COc2ccccc2C(=O)Nc2ccccc2)n1 (centres undefined)	none
CC12CCC(=O)N1C(C(=O)OCC(=O)Nc1sccc1C#N)CS2 (centres undefined)	none (no result: Pf gamet viab)
O=C(Cc1cccs1)N/N=C/c1ccccc1	none
Cc1c(-c2nc(N)nc(Nc3ccccc3)n2)oc2ccccc12	Wee1 stabilizer 10.0 (no result: Pf gamet viab)
O=C(NCc1cccnc1)C(=O)NCC1OCCCN1S(=O)(=O)c1ccc(Cl)cc1 (centres undefined)	none
CC(NC(=O)COC(=O)c1ccc([N+](=O)[O-])s1)c1ccccc1 (centres undefined)	Wee1 stabilizer 8.9 (no result: Pf gamet viab)
CCOc1ccc(/C(O)=C2/C(=O)C(=O)N(CCCn3ccnc3)C2c2cccs2)cc1Cl (centres undefined)	Wee1 stabilizer 10.2 (no result: Pf gamet viab)
CC(=O)N1CCc2cc(S(=O)(=O)CCC(=O)Nc3ccc4c(c3)OCCO4)ccc21	none (no result: Pf gamet viab)
CNC(=O)COC(=O)c1ccc(Cl)c(S(=O)(=O)N2CCCC2)c1	Wee1 stabilizer 10.1
CC(NC(=O)N(Cc1ccccc1)Cc1ccc2c(c1)OCO2)(C(F)(F)F)C(F)(F)F	none
O=C(Cc1ccccc1[N+](=O)[O-])NCc1ccc(Cl)cc1	none (no result: zVAD death inh)
CC(=O)N=c1c(C#N)cc2c(=O)n3cccc(C)c3nc2n1Cc1ccco1	Wee1 stabilizer 9.1
CC(=O)Nc1ccc(S(=O)(=O)N2CCN=C2SCc2cccnc2)cc1	Mdm2 ligase inh 32.3 (no result: Pf gamet viab)
Cc1ccc(Nc2nnc(SCC3CCCCO3)s2)cc1 (centres undefined)	Mdm2 ligase inh 848.3
COc1ccc(CCNC(=O)c2ccc(SC)cc2OC)cc1	none
O=C(Nc1ccc(CN2CCOCC2)cc1)c1cc2ccccc2o1	Wee1 stabilizer 10.3 (no result: Pf gamet viab)
CC(C)N(C(=O)NC(=O)NCC1CCCO1)S(C)(=O)=O (centres undefined)	Wee1 stabilizer 9.5 (no result: Pf gamet viab)
O=C1C2=C(NC(=S)NC2c2ccc(Cl)cc2)NC(c2ccc(Cl)cc2)N1c1ccc(Cl)cc1 (centres undefined)	Wee1 stabilizer 10.2
O=C(Nc1ccc([N+](=O)[O-])cn1)c1ccc(Br)o1	Wee1 stabilizer 10.1 (no result: Pf gamet viab)
CN(CC(=O)Nc1ccccc1Br)Cc1nc2ccccc2c(=O)[nH]1	none
Brc1ccc(-c2nnc(-c3cccc(Br)c3)o2)cc1	Wee1 stabilizer 10.4
COc1cccc2c(=O)n(CC(=O)Nc3ccc(F)cc3)ccc12	none (no result: Pf gamet viab)
COc1ccc(/C=C/C(=O)c2ccc3c(c2)OCO3)c(OC)c1	Wee1 stabilizer 28.7
CCOc1cc(C(=O)NC(=S)Nn2cnnc2)cc(OCC)c1OCC	none
NC(=O)c1ccc(NC(=O)Cn2c(=O)n(-c3ccccc3)c(=O)c3oc4ccccc4c32)cc1	Wee1 stabilizer 9.9
COc1ccc(-c2cc(C(F)(F)F)nc(S(=O)(=O)CCCC(=O)Nc3cccnc3Cl)n2)cc1OC	Mdm2 ligase inh 34.1
Cc1ccc(/C=N/NC(=O)NC23CC4CC(CC(C4)C2)C3)o1	Wee1 stabilizer 10.3 (no result: zVAD death inh, TNF necrop inh)
Cc1cc(C)c(NC(=O)c2sc3nc(C)[nH]c(=O)c3c2C)c(C)c1	none
COc1ccc(CNc2oc(-c3cccc4ccccc34)nc2P(=O)(OC)OC)cc1	Wee1 stabilizer 9.8 (no result: Pf gamet viab)
COc1ccc(NC(=O)CSc2ccc(NC(C)=O)cc2)cc1S(=O)(=O)N1CCCCC1	none (no result: zVAD death inh)
COc1ccc(N2C(=S)N=C(Nc3ccccc3)C23CCCCC3)cc1	Mdm2 ligase inh 30.1
CC(C)C(O)(C#CCN1CCCC1)c1ccccc1 (centres undefined)	none
Cc1c(C(=O)Oc2ccc(-c3cnc4ccccc4n3)cc2)cccc1[N+](=O)[O-]	zVAD death inh 80.8
